Measurements pooled from the literature.
Each line is one published result; the experiments were not run side by side.
SCN5A: Sodium channel protein type 5 subunit alpha (SCN5A, Homo sapiens, UniProt Q14524)

SMILES | target | assay | conditions | IC50
CCCCCCCCCCCCCC(=O)O[C@@H]1[C@@H](C)[C@@]2(O)[C@@H](C=C(CO)C[C@]3(O)C(=O)C(C)=C[C@@H]23)[C@@H]2C(C)(C)[C@]12OC(C)=O | Proteinase-activated receptor 1 (F2R, Homo sapiens, UniProt P25116) | calcium signal, antagonist |  | 0.00747 µM
N#Cc1cc(F)cc(NS(=O)(=O)c2ccc(S(=O)(=O)F)c3c2CCCC3)c1 | RALB (Homo sapiens, UniProt P11234, Y82F) | cell-free assay, inhibitor, fluorescence |  | 69 µM
COc1cc(NC(=O)C(=O)[C@H](CC(C)C)NC(=O)[C@H](CC(C)C)NC(=O)[C@H](CC(C)C)NC(=O)OCc2ccccc2)cc(OC)c1 | Proteasome component C5/PSMB5, chymotrypsin-like site (Homo sapiens, UniProt P20618+P28074) | enzyme activity in cells, inhibitor |  | 0.0251 µM
C[C@H]1COCCN1c1nc(NCc2cccnc2C(F)(F)F)c2cccnc2n1 | SCN5A | ion current, inhibitor |  | > 33 µM
CC(C)N(C)[C@@H]1CC[C@H](N2CC[C@H](NC(=O)c3cccc(C(F)(F)F)c3)C2=O)[C@H](CS(=O)(=O)C(C)C)C1 | C-C chemokine receptor type 2 (CCR2, Homo sapiens, UniProt P41597) | cell-free assay |  | 0.0003 µM
CC(C)C[C@H]1C(=O)N2CCC[C@H]2[C@]2(O)O[C@](NC(=O)[C@@H]3C=C4c5cccc6[nH]c(Br)c(c56)C[C@H]4N(C)C3)(C(C)C)C(=O)N12 | 5-hydroxytryptamine receptor 7 (HTR7, Homo sapiens, UniProt P34969) | cAMP, antagonist |  | 0.08 µM
O=c1c(O)c(-c2cc(O)c(O)c(O)c2)oc2cc(O)cc(O)c12 | Genome polyprotein, protease (ZIKV, UniProt A0A024B7W1) | enzyme activity, inhibitor, FRET | pH 7 | 22 µM
C[C@H](N)Cn1ncc2ccc3c(c21)CCCO3 | 5-hydroxytryptamine receptor 6 (HTR6, Homo sapiens, UniProt P50406) | ligand displacement, radioligand |  | 19.6 µM
N=C1CCCN1Cc1[nH]c(=O)[nH]c(=O)c1F | Thymidine phosphorylase (Homo sapiens, UniProt P19971) | enzyme activity, inhibitor |  | 0.009 µM
CC(=O)c1cc(O)c2ccccc2c1O | Genome polyprotein, methyltransferase (ZIKV, UniProt A0A024B7W1) | enzyme activity, inhibitor, TR-FRET |  | 12.9 µM
COc1cc(C(=O)N2CC[C@@H](O)[C@@H](N)C2)cc2nc(-c3cc4ccccc4n3CC3CC3)n(C)c12 | SCN5A | ion current, inhibitor |  | 39.8 µM
COc1c(-c2ccccc2)oc2c(ccc3occc32)c1=O | Cyclin-dependent kinase 2, with cyclin E1 (CDK2, Homo sapiens, UniProt P24941) | enzyme activity, inhibitor, ADP detection |  | > 10 µM
CCCCCCCCCCCCCCCCOC[C@H](COP(=O)([O-])OCC[N+](C)(C)C)OC(C)=O | Platelet-activating factor receptor (PTAFR, Homo sapiens, UniProt P25105) | ligand displacement, radioligand |  | 0.00027 µM
